As a reminder, the Kd is the constant that tells how readily two partners part at equilibrium. Lower therefore signals tighter binding. Usually Ki stands for the dissociation constant of the complex between target and ligand, obtained from inhibition or displacement. What is called logD is the decadic logarithm of the distribution of all forms, ionised or not, between an organic phase and buffer at a given pH. Low values mean a more hydrophilic compound, high ones a more lipophilic compound.

The subject of data set [1] is Plasma. In words: Metabolic stability of the compound in rat plasma at 7 to 8 MBq after 2 hrs by HPLC analysis. The class given is ADME, cell-free. Particulars: in the assay text read “21 MBq” for “7 to 8 MBq”. Summed up:
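Radiotracer (21 MBq) incubated at 37 °C for up to 2 h in phosphate buffer (4 mM KH2PO4/Na2HPO4, 155 mM NaCl, pH 7.4) or rat plasma. Samples taken at several time points, quenched with ice-cold MeCN. Plasma samples centrifuged at 12000g for 10 min. Samples filtered; supernatants analyzed by radio-HPLC on a reversed-phase C18 column with 70% aq MeCN.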

The target of data set [2] is T1, Metabotropic glutamate receptor 5 (Rattus norvegicus, UniProt P31424). In words: Binding affinity to mGluR5 receptor in Sprague-Dawley rat brain by beta counting. The essentials: (§1)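 0.1 mg protein incubated in triplicate at ambient temperature with 2 nM [3H]-ABP688 and competitor 10 pM–100 μM for 45 min. Nonspecific binding from 100 μM MMPEP. Filtered, β-counted.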

Data set [3] can be described thus: Chemical stability in phosphate buffer at 21 MBq at pH 7.4 after 2 hrs by HPLC analysis. Particulars: pH 7.4, 2 h.
Data set [4] has as its target T1, Metabotropic glutamate receptor 5. In words: Displacement of [3H]-ABP688 from mGluR5 receptor in Sprague-Dawley rat brain after 45 mins by beta counting. Summed up: as §1
A general note: Displacement assays read how much labelled ligand stays bound in the presence of the test substance.

The nature of data set [5]: Lipophilicity, log D of the compound at pH 7.4 by HPLC analysis. The class given is physicochemical. Particulars: buffer.
Data set [6] can be described thus: Lipophilicity, log D of the compound at pH 7.4 using shake flask method. Particulars: buffer. The class given is physicochemical.
The target in data set [7] is Metabotropic glutamate receptor 5 (Rattus norvegicus) (UniProt P31424). Nature of the data set: Binding affinity to mGluR5 receptor in Wistar rat brain at 1 to 10 nM after 45 mins by autoradiography in presence of ABP688. Particulars: tested as the 18F-labelled form. The essentials: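 Horizontal brain slices (20 μm) from a male Wistar rat were thawed and preincubated on ice for 10 min in HEPES buffer with 0.1% BSA. They were then incubated with 1 or 10 nM radiotracer, alone or with 100 nM ABP688, in HEPES for 45 min at ambient temperature. Washed on ice in HEPES/0.1% BSA, then twice in HEPES (3 min each), and dipped in water.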

Molecules are shown by their SMILES. Activity calls are given as the source filed them. The calls are words filed in the database; no cut-off is given here.

T1 sequence (P31424 whole entry): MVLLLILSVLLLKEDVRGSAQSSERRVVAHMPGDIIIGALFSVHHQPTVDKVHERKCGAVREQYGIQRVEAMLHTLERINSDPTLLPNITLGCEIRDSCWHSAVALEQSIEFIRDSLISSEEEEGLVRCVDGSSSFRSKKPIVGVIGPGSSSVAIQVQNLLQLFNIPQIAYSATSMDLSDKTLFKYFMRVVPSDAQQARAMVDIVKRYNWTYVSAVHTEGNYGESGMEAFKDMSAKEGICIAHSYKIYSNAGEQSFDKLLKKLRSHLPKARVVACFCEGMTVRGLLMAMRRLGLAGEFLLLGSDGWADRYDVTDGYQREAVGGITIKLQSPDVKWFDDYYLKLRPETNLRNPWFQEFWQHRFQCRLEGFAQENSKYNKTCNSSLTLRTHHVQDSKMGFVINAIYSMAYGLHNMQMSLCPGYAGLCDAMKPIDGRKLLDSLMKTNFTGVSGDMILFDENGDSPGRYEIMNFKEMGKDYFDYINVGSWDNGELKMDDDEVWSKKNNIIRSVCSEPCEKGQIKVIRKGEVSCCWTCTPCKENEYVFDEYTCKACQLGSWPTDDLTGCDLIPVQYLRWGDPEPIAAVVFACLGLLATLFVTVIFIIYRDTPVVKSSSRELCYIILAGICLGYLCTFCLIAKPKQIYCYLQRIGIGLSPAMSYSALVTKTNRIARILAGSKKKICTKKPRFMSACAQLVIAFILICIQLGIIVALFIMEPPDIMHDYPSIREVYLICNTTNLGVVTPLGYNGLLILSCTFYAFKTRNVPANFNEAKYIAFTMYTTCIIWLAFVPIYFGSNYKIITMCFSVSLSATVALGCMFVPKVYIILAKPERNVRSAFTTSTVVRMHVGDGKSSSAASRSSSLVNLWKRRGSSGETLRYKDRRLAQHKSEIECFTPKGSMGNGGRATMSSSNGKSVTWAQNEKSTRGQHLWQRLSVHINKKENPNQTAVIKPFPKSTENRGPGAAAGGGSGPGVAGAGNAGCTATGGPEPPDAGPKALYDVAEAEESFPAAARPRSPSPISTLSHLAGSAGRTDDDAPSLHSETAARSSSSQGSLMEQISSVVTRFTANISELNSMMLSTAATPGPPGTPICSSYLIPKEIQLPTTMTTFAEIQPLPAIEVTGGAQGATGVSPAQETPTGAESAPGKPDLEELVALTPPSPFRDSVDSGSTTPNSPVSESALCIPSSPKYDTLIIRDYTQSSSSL
Chain of Metabotropic glutamate receptor 5 (Rattus norvegicus) (P31424 21-1203 limits assumed): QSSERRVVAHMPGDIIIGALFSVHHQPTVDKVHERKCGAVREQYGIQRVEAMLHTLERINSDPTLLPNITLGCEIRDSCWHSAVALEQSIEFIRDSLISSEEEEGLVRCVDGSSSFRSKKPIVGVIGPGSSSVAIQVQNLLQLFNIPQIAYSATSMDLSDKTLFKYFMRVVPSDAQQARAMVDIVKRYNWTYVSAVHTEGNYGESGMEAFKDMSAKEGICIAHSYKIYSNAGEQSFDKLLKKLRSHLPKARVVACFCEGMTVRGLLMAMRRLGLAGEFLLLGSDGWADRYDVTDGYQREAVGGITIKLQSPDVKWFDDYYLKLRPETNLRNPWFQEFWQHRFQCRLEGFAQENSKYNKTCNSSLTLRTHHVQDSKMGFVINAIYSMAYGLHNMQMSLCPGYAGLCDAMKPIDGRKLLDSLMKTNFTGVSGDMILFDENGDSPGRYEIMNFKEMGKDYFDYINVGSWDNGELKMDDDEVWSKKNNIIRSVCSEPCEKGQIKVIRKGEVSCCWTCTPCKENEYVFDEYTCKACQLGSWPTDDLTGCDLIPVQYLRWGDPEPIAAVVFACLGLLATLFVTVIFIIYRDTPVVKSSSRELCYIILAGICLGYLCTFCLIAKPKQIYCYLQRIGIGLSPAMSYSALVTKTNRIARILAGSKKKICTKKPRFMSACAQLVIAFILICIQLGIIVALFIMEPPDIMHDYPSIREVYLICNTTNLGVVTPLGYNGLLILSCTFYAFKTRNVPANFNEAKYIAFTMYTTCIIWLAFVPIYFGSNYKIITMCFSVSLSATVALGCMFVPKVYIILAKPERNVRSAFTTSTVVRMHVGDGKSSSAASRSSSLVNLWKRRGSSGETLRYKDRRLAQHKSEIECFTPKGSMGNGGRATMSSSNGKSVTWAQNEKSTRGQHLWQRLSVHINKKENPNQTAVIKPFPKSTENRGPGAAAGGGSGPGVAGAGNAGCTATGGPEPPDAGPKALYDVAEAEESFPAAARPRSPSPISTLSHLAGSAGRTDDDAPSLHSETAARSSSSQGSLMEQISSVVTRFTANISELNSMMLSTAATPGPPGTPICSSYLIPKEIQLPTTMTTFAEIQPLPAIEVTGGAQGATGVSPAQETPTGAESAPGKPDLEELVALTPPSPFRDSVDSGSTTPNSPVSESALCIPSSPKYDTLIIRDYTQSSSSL

On to `CCO/N=C1\C=C(C#Cc2ccccn2)CCC1[18F]` (stereo unspecified), for which the Stability entry in data set [1] and in data set [3] was “Stable” in each case. Further, the equilibrium dissociation constant (Kd) in data set [2] amounted to 70 nM. Regarding `CO/N=C1/C=C(C#Cc2cccc(C)n2)CCC1F` (stereo unspecified), in data set [4], the Ki is 8.5 nM.

In the case of `CO/N=C1/C=C(C#Cc2ccccn2)CCC1F` (stereo unspecified), the inhibition constant (Ki) in data set [4] is 3.4 nM. Regarding `CCO/N=C1/C=C(C#Cc2ccccn2)CCC1F` (stereo unspecified), the Ki in data set [4] amounted to 5.7 nM. Regarding `CCO/N=C1/C=C(C#Cc2cccc(C)n2)CCC1F` (stereo unspecified), the Ki in data set [4] worked out at 13 nM.

In the case of `CCO/N=C1\C=C(C#Cc2ccccn2)CCC1F` (stereo unspecified), the values for the pH-dependent lipophilicity (logD) in data set [5] and in data set [6] were 2.1 and 3.5, respectively. The inhibition constant (Ki) in data set [4] is 31.2 nM. The outcome in data set [7] was Active.

The record behind these values is ChEMBL document CHEMBL2163223, “Synthesis and evaluation of novel α-fluorinated (E)-3-((6-methylpyridin-2-yl)ethynyl)cyclohex-2-enone-O-methyl oxime (ABP688) derivatives as metabotropic glutamate receptor subtype 5 PET radiotracers” (J Med Chem, 2012).
